Consider 18 molecules from ChEMBL document CHEMBL1148134, “Differentiation- and apoptosis-inducing activities by pentacyclic triterpenes on a mouse melanoma cell line” (J Nat Prod, 2002).

In general, IC50 refers to the concentration at which inhibition is half-maximal. Low readings indicate higher potency, high ones lower potency.

Active and inactive are the calls of the source. No cut-off for these calls is given here.

One experiment deals with B16. Put plainly: Induction of melanogenesis in mouse B16 2F2 cells assessed as intracellular melanin content up to 10 uM after 3 days.
Details: not given
It is filed as functional, cell-based. Summed up:
(§1)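 Aliquots of 1 × 10^5 B16 2F2 cells in 1 mL incubated 3 days (72 h) across a triterpene concentration range, including 1.0 and 10 µM. Intracellular melanin content measured per previously described method. ED50 derived from dose-response curves of melanogenesis up-regulation.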
Turning to `CC1(C)CC[C@]2(C(=O)O)CC[C@]3(C)C(=CC[C@@H]4[C@@]5(C)CC[C@H](O)C(C)(C)[C@@H]5CC[C@]43C)[C@@H]2C1` [OLEANOLIC_ACID], the outcome was inactive.

In the case of `C[C@H]1[C@H](C)CC[C@]2(C(=O)O)CC[C@]3(C)C(=CC[C@@H]4[C@@]5(C)CC[C@H](O)C(C)(C)[C@@H]5CC[C@]43C)[C@H]12` [URSOLIC ACID], the outcome was inactive.

For the next experiment, the system named is B16. Put plainly: Growth inhibition of mouse B16 2F2 cells after 3 days. The note with it: B16, 72 h. It is filed as functional, cell-based. A digest of the protocol: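 B16 2F2 melanoma subclone, 1 × 10^5 cells per 1 mL aliquot, exposed to a range of triterpene concentrations for 3 days. Viable cells counted as in earlier work. IC50 = concentration giving 50% growth inhibition.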
`C[C@H]1[C@H](C)CC[C@]2(C)CC[C@]3(C)C(=CC[C@@H]4[C@@]5(C)CC[C@H](O)C(C)(C)[C@@H]5CC[C@]43C)[C@H]12` displayed an IC50 of 50 µM.

`CC1(C)CC[C@]2(C)CC[C@]3(C)C(=CC[C@@H]4[C@@]5(C)CCC(=O)C(C)(C)[C@@H]5CC[C@]43C)[C@@H]2C1` showed a concentration for half-maximal inhibition (IC50) of 38.7 µM.

Take `C[C@H]1[C@H](C)CC[C@]2(C)CC[C@]3(C)C(=CC[C@@H]4[C@@]5(C)CCC(=O)C(C)(C)[C@@H]5CC[C@]43C)[C@H]12`: the half-inhibitory concentration (IC50) is 40.3 µM.

With `C=C(C)[C@@H]1CC[C@]2(COC(C)=O)CC[C@]3(C)[C@H](CC[C@@H]4[C@@]5(C)CC[C@H](OC(C)=O)C(C)(C)[C@@H]5CC[C@]43C)[C@@H]12` [BETULIN DIACETATE], 36.8 µM corresponded to half-maximal inhibition (IC50).

For `C=C(C)[C@@H]1CC[C@]2(C=O)CC[C@]3(C)[C@H](CC[C@@H]4[C@@]5(C)CC[C@H](O)C(C)(C)[C@@H]5CC[C@]43C)[C@@H]12` [BETULINALDEHYDE], the IC50 was 6.4 µM.

As to `C=C(C)[C@@H]1CC[C@]2(C(=O)O)CC[C@]3(C)[C@H](CC[C@@H]4[C@@]5(C)CC[C@H](O)C(C)(C)[C@@H]5CC[C@]43C)[C@@H]12` [BETULINIC ACID], the midpoint of inhibition, the IC50, lay at 7.9 µM.

For the molecule `C=C(C)[C@@H]1CC[C@]2(CO)CC[C@]3(C)[C@H](CC[C@@H]4[C@@]5(C)CC[C@H](O)C(C)(C)[C@@H]5CC[C@]43C)[C@@H]12` [BETULIN], the IC50 worked out at 27.4 µM.

Molecule `C=C(C)[C@@H]1CC[C@]2(C=O)CC[C@]3(C)[C@H](CC[C@@H]4[C@@]5(C)CCC(=O)C(C)(C)[C@@H]5CC[C@]43C)[C@@H]12` [BETULONAL] came in with an IC50 of 4.1 µM.

With `C=C(C)[C@@H]1CC[C@]2(CO)CC[C@]3(C)[C@H](CC[C@@H]4[C@@]5(C)CCC(=O)C(C)(C)[C@@H]5CC[C@]43C)[C@@H]12` [BETULONE], the IC50 came to 29.3 µM.

`CC1(C)CC[C@]2(CO)CC[C@]3(C)C(=CC[C@@H]4[C@@]5(C)CC[C@H](O)C(C)(C)[C@@H]5CC[C@]43C)[C@@H]2C1` [ERYTHRODIOL] displayed an IC50 of 33.4 µM.

In turn, `C=C(C)[C@@H]1CC[C@]2(C)CC[C@]3(C)[C@H](CC[C@@H]4[C@@]5(C)CCC(=O)C(C)(C)[C@@H]5CC[C@]43C)[C@@H]12` [LUPENONE] returned an IC50 of 25.4 µM.

On to `C=C(C)[C@@H]1CC[C@]2(C)CC[C@]3(C)[C@H](CC[C@@H]4[C@@]5(C)CC[C@H](OC(C)=O)C(C)(C)[C@@H]5CC[C@]43C)[C@@H]12` [LUPENYL ACETATE], for which the IC50 came to 22.7 µM.

As to `C=C(C)[C@@H]1CC[C@]2(C)CC[C@]3(C)[C@H](CC[C@@H]4[C@@]5(C)CC[C@H](O)C(C)(C)[C@@H]5CC[C@]43C)[C@@H]12` [LUPEOL], the IC50 was 38 µM.

Molecule `C=C(C)[C@@H]1CC[C@]2(C(=O)OC)CC[C@]3(C)[C@H](CC[C@@H]4[C@@]5(C)CC[C@H](O)C(C)(C)[C@@H]5CC[C@]43C)[C@@H]12` [METHYL BETULINATE] displayed an IC50 of 4.9 µM.

Molecule `CC1(C)CC[C@]2(C(=O)O)CC[C@]3(C)C(=CC[C@@H]4[C@@]5(C)CC[C@H](O)C(C)(C)[C@@H]5CC[C@]43C)[C@@H]2C1` [OLEANOLIC_ACID] came in with an IC50 of 4.8 µM.

For the molecule `C[C@H]1[C@H](C)CC[C@]2(C(=O)O)CC[C@]3(C)C(=CC[C@@H]4[C@@]5(C)CC[C@H](O)C(C)(C)[C@@H]5CC[C@]43C)[C@H]12` [URSOLIC ACID], the IC50 is 3.1 µM.

`C[C@H]1[C@H](C)CC[C@]2(CO)CC[C@]3(C)C(=CC[C@@H]4[C@@]5(C)CC[C@H](O)C(C)(C)[C@@H]5CC[C@]43C)[C@H]12` [UVAOL] came in with an IC50 of 46.8 µM.

For the molecule `CC1(C)CC[C@]2(C)CC[C@]3(C)C(=CC[C@@H]4[C@@]5(C)CC[C@H](O)C(C)(C)[C@@H]5CC[C@]43C)[C@@H]2C1` [beta-AMYRIN], the IC50 was 48.8 µM.

The next experiment concerns B16. As to the kind of experiment: Induction of melanogenesis in mouse B16 2F2 cells assessed as intracellular melanin content after 3 days. It is filed as functional. As to conditions: B16, 72 h, read-out: ED50 (the source's name). A digest of the protocol: as §1
On to `C[C@H]1[C@H](C)CC[C@]2(C)CC[C@]3(C)C(=CC[C@@H]4[C@@]5(C)CC[C@H](O)C(C)(C)[C@@H]5CC[C@]43C)[C@H]12`, for which the EC50 was over 50 µM.

Consider `CC1(C)CC[C@]2(C)CC[C@]3(C)C(=CC[C@@H]4[C@@]5(C)CCC(=O)C(C)(C)[C@@H]5CC[C@]43C)[C@@H]2C1`, for which the EC50 is over 50 µM.

As for `C[C@H]1[C@H](C)CC[C@]2(C)CC[C@]3(C)C(=CC[C@@H]4[C@@]5(C)CCC(=O)C(C)(C)[C@@H]5CC[C@]43C)[C@H]12`, the EC50 was over 50 µM.

With `C=C(C)[C@@H]1CC[C@]2(COC(C)=O)CC[C@]3(C)[C@H](CC[C@@H]4[C@@]5(C)CC[C@H](OC(C)=O)C(C)(C)[C@@H]5CC[C@]43C)[C@@H]12` [BETULIN DIACETATE], the EC50 is 3.4 µM.

On to `C=C(C)[C@@H]1CC[C@]2(C=O)CC[C@]3(C)[C@H](CC[C@@H]4[C@@]5(C)CC[C@H](O)C(C)(C)[C@@H]5CC[C@]43C)[C@@H]12` [BETULINALDEHYDE], for which the EC50 worked out at 3.3 µM.

Take `C=C(C)[C@@H]1CC[C@]2(C(=O)O)CC[C@]3(C)[C@H](CC[C@@H]4[C@@]5(C)CC[C@H](O)C(C)(C)[C@@H]5CC[C@]43C)[C@@H]12` [BETULINIC ACID]: the EC50 was 4.1 µM.

For `C=C(C)[C@@H]1CC[C@]2(CO)CC[C@]3(C)[C@H](CC[C@@H]4[C@@]5(C)CC[C@H](O)C(C)(C)[C@@H]5CC[C@]43C)[C@@H]12` [BETULIN], the EC50 was determined as 4.8 µM.

Consider `C=C(C)[C@@H]1CC[C@]2(C=O)CC[C@]3(C)[C@H](CC[C@@H]4[C@@]5(C)CCC(=O)C(C)(C)[C@@H]5CC[C@]43C)[C@@H]12` [BETULONAL], for which the EC50 came to 0.35 µM.

Turning to `C=C(C)[C@@H]1CC[C@]2(CO)CC[C@]3(C)[C@H](CC[C@@H]4[C@@]5(C)CCC(=O)C(C)(C)[C@@H]5CC[C@]43C)[C@@H]12` [BETULONE], the EC50 was found to be 0.19 µM.

For `CC1(C)CC[C@]2(CO)CC[C@]3(C)C(=CC[C@@H]4[C@@]5(C)CC[C@H](O)C(C)(C)[C@@H]5CC[C@]43C)[C@@H]2C1` [ERYTHRODIOL], the EC50 is over 50 µM.

Regarding `C=C(C)[C@@H]1CC[C@]2(C)CC[C@]3(C)[C@H](CC[C@@H]4[C@@]5(C)CCC(=O)C(C)(C)[C@@H]5CC[C@]43C)[C@@H]12` [LUPENONE], the EC50 stood at 0.35 µM.

Turning to `C=C(C)[C@@H]1CC[C@]2(C)CC[C@]3(C)[C@H](CC[C@@H]4[C@@]5(C)CC[C@H](OC(C)=O)C(C)(C)[C@@H]5CC[C@]43C)[C@@H]12` [LUPENYL ACETATE], the EC50 came out at 7.5 µM.

In the case of `C=C(C)[C@@H]1CC[C@]2(C)CC[C@]3(C)[C@H](CC[C@@H]4[C@@]5(C)CC[C@H](O)C(C)(C)[C@@H]5CC[C@]43C)[C@@H]12` [LUPEOL], the EC50 amounted to 9.9 µM.

Consider `C=C(C)[C@@H]1CC[C@]2(C(=O)OC)CC[C@]3(C)[C@H](CC[C@@H]4[C@@]5(C)CC[C@H](O)C(C)(C)[C@@H]5CC[C@]43C)[C@@H]12` [METHYL BETULINATE], for which the EC50 was 2.5 µM.

For the molecule `C[C@H]1[C@H](C)CC[C@]2(CO)CC[C@]3(C)C(=CC[C@@H]4[C@@]5(C)CC[C@H](O)C(C)(C)[C@@H]5CC[C@]43C)[C@H]12` [UVAOL], the EC50 was over 50 µM.

Consider `CC1(C)CC[C@]2(C)CC[C@]3(C)C(=CC[C@@H]4[C@@]5(C)CC[C@H](O)C(C)(C)[C@@H]5CC[C@]43C)[C@@H]2C1` [beta-AMYRIN], for which the EC50 was over 50 µM.

A further experiment relates to B16. As to the kind of experiment: Induction of apoptosis in mouse B16 2F2 cells assessed as condensation and fragmentation of nuclei at 10 uM after 48 hrs by Hoechst 33258 staining based fluorescence microscopy. It is filed as functional.
Details: not given
Summed up:
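B16 2F2 cells held with or without triterpene at 10 µM for 48 h, collected, washed in PBS, fixed in 1% glutaraldehyde, then stained 30 min with 50 µM Hoechst 33258. Nuclear condensation/fragmentation scored by fluorescence microscopy, apoptotic cells counted manually on at least 200 cells.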
On to `C=C(C)[C@@H]1CC[C@]2(C=O)CC[C@]3(C)[C@H](CC[C@@H]4[C@@]5(C)CC[C@H](O)C(C)(C)[C@@H]5CC[C@]43C)[C@@H]12` [BETULINALDEHYDE], for which the Activity is reported as 70.4%.
